The values that follow come from BindingDB's records for doi:10.1021/jm00096a020 (University of California, 1992).

Each structure is given as a SMILES string. Where “and” joins values, the source holds several entries; their conditions need not be identical. Equal entries are not always repeated.

In experiment [1] the target is T1, Pol polyprotein (Human immunodeficiency virus 2, UniProt P88142). Nature of the experiment: (§1) Inhibition of HIV-2 protease in 5%DMSO. In a few lines: (§2)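 Purified recombinant HIV PR activity was followed by cleavage of a decapeptide substrate. Incubation was 30–45 min at 37 °C, and hydrolysis products were quantified by HPLC.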
Experiment [2] has as its target T2, Human immunodeficiency virus type 1 protease (Human immunodeficiency virus 1, UniProt Q72874). In words: Inhibition of HIV-1 protease in 10% fetal calf serum(FCS). In a few lines:
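COS A6 cells, which constitutively release viral capsids, were exposed to inhibitor in Dulbecco's PBS for 15 min. An equal volume of medium with 10% FCS plus inhibitor was then added and incubation continued for 3.75 h. Capsids were isolated from the supernatant, and polyprotein processing was scored as p24 by ELISA.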

The test system of the next experiment is HIV-1 protease. Nature of the experiment: Inhibitory concentration against HIV-1 protease. The method in brief:
as §2

Experiment [3] deals with T1, Pol polyprotein. Nature of the experiment: ChEBML_159124.
Excerpt: as §1

Experiment [4] concerns HIV-2 protease. In words: Inhibitory concentration against HIV-2 protease. The method in brief:
as §2

In experiment [5] the target is T2, Human immunodeficiency virus type 1 protease. Nature of the experiment: Inhibition of HIV-1 protease in 5%DMSO. In a few lines:
as §2

Experiment [6] has the same target. In words: ChEBML_79800. An excerpt: (§3) Inhibitory concentration against HIV-1 protease in the absence of DMSO
Experiment [7] shares this target. The description is as §3. In a few lines: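 The water-soluble dipotassium salt was tested against aspartyl proteases with no DMSO present, and IC50 values were determined.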
Experiment [8] relates to HIV-2 protease. Nature of the experiment: ChEBML_158058. From the text: In vitro Inhibitory activity against HIV-2 protease in the presence of 5%DMSO
Experiment [9] deals with T2, Human immunodeficiency virus type 1 protease. Nature of the experiment: Binding affinity against HIV-1 protease. In a few lines: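 Purified recombinant HIV-1 protease (6 × 10^-4 mg/mL) preincubated 1 min with inhibitor in 50 mM sodium acetate pH 5.5, 1 mM DTT, 1 mM EDTA, 1 M NaCl. Decapeptide substrate then added, 30–45 min at 37 °C. Activity read by HPLC quantitation of hydrolysis products. Inhibition plotted as a Dixon plot at several substrate concentrations.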

Experiment [10] has as its target HIV-2 protease (Human immunodeficiency virus 2). Nature of the experiment: Inhibitory concentration against HIV-2 protease in the absence of DMSO.
The target is the same in experiment [11]. Nature of the experiment: In vitro Inhibitory activity against HIV-2 protease in the presence of 5%DMSO.

T1 sequence (P88142 whole entry): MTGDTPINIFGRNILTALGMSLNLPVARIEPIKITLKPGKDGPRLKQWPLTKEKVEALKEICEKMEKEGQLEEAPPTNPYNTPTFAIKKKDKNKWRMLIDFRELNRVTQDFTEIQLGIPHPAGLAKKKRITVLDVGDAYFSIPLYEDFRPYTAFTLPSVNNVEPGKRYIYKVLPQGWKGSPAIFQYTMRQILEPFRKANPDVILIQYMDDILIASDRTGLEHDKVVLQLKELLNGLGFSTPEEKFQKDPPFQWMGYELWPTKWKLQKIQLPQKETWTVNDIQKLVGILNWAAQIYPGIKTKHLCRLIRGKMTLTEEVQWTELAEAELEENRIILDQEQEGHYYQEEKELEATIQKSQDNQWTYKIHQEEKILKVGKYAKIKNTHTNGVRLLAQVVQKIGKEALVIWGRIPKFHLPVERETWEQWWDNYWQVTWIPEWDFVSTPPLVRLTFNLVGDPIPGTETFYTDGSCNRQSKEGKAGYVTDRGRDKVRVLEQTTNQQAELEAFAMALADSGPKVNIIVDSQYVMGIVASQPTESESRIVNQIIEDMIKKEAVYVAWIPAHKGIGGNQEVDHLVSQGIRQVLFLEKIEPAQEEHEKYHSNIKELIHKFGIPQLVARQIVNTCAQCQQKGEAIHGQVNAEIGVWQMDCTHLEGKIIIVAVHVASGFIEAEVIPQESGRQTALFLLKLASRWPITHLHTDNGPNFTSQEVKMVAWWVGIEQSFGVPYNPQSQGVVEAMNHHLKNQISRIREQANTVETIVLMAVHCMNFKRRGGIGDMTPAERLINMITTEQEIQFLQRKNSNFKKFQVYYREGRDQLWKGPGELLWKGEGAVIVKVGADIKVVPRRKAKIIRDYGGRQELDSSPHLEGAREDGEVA

As usually defined, the IC50 is the concentration that gives 50% inhibition. Regarding `CC1=C(CCC(=O)O)c2cc3nc(cc4[nH]c(cc5[nH]c(cc1n2)c(C)c5C(COC(=O)C1=CC1)OC(=O)C1=CC1)c(C)c4C(COC(=O)C1=CC1)OC(=O)C1=CC1)C(C)=C3CCC(=O)O` (stereo not drawn), the IC50 against Pol polyprotein [1] was 0.7 µM; in experiment [2], 25 µM and > 150 µM; in the experiment with HIV-1 protease it was 0.05 µM; on Pol polyprotein [3], 0.7 µM; with HIV-2 protease [4], 0.23 µM; in experiment [5] it was 0.185 µM.
With `CC1=C(CCC(=O)O)/C2=C/c3c(CCC(=O)O)c(C)c4[n]3[Co][n]3/c(c(C)c(C(COC(=O)C5=CC5)OC(=O)C5=CC5)/c3=C/C3=NC(=C\4)/C(C(COC(=O)C4=CC4)OC(=O)C4=CC4)=C3C)=C\C1=N2` (stereo not drawn), the IC50 in experiment [2] stood at 25 µM; at Pol polyprotein [3], 1.5 µM; in experiment [6] it was 2.25 µM.
In general, Ki refers to the dissociation constant of the complex between target and ligand, obtained from inhibition or displacement. Read a low Ki as higher affinity. For `CC1=C(CCC(=O)O)/C2=C/c3c(CCC(=O)O)c(C)c4[n]3[Cu][n]3/c(c(C)c(C(COC(=O)C5=CC5)OC(=O)C5=CC5)/c3=C/C3=NC(=C\4)/C(C(COC(=O)C4=CC4)OC(=O)C4=CC4)=C3C)=C\C1=N2` (stereo not drawn), the IC50 is 0.725 µM in experiment [7]; over 70 µM in experiment [2]; 0.47 µM in the experiment on HIV-2 protease [8]; 2.2 µM against Pol polyprotein [3]; 0.975 µM in experiment [5]. In experiment [9], this molecule showed an inhibition constant (Ki) of 0.14 µM.
In the case of `CC1=C(CCC(=O)O)c2cc3nc(cc4[nH]c(cc5[nH]c(cc1n2)c(C)c5C(COC(=O)C1=CCC1)OC(=O)C1=CCC1)c(C)c4C(COC(=O)C1=CCC1)OC(=O)C1=CCC1)C(C)=C3CCC(=O)O` (stereo not drawn), the values for the half-maximal inhibitory concentration (IC50) (in experiment [2]; with HIV-2 protease [8]) were 10 µM and 0.55 µM, respectively.
As for `CC1=C(CCC(=O)O)/C2=C/c3c(CCC(=O)O)c(C)c4[n]3[Mn][n]3/c(c(C)c(C(COC(=O)C5=CC5)OC(=O)C5=CC5)/c3=C/C3=NC(=C\4)/C(C(COC(=O)C4=CC4)OC(=O)C4C=C4)=C3C)=C\C1=N2` (stereo not drawn), the IC50 came out at 0.1 µM in [7]; 65 µM in [2]; 0.7 µM in experiment [10]; 0.4 µM in experiment [5]; 1.2 µM in [11]. The same molecule gave a Ki in experiment [9] of 0.085 µM.
